# Compound activity (PubChem BioAssay)
# MrgX1 antagonist = antagonists of human MrgX1 receptor, primary screen, HEK293 cells, Fluo-4 calcium flux; B-score at 10 µM; BAM8-22 antagonism; hits give low values; AID 588676, 2011; actives 1.3% (n = 310,000);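 active = calcium-response B-score plate-corrected more than 3 library SD below zero, starting fluorescence within 5 deviations, no agonist response on first addition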;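 also: peak minus trough fluorescence over baseline after final BAM8-22 challenge near maximal dose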
# Target sequence (Q96LB2 whole entry, looked up): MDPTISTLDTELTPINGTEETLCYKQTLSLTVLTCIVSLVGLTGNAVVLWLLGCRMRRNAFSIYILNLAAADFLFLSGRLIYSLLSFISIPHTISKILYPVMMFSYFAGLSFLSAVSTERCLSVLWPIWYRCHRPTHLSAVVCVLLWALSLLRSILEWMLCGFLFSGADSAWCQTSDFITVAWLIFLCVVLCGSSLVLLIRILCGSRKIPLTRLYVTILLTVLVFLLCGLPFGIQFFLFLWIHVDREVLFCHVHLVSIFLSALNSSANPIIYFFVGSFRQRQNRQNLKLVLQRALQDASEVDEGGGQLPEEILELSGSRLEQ
# MrgX1 agonist = agonists of human MrgX1 receptor, primary screen, HEK293 cells, Fluo-4 calcium flux; actives 0.44% (n = 310,000); B-score at 10 µM; Mas-related G-protein coupled receptor member X1 (Homo sapiens), Q96LB2; AID 588627, 2011; Fluo-4 calcium fluorescence, agonist mode; hits give high values;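 active = calcium response B-score plate-corrected fluorescence ratio at least 3 library SD, with starting fluorescence B-score inside 5 SD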
#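 Material: MrgX1-expressing HEK293 cells; input: 15,000 cells per well; doses: test compound given as first of three sequential additions; schedule: overnight plating before 1 h dye loading; technique: Fluo-4 NW calcium-flux fluorescence, kinetic read; evaluation: baseline-normalised fluorescence change ratio, B-scored; control set: plate-wise positive and negative controls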
# MrgX1 allo act = positive allosteric modulators of MrgX1, primary screen, HEK293 cells, Fluo-4 calcium flux; Mas-related G-protein coupled receptor member X1 (Homo sapiens), Q96LB2; FDSS; hits give high values; B-score at 10 µM; actives 0.63% (n = 310,000);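 active = plate-corrected calcium response at least 3 library SD above typical, normal starting fluorescence, not activating the receptor alone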;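 also: compound read alongside a low EC10 to EC30 dose of BAM8-22 agonist; peak minus trough fluorescence over baseline measured at the second addition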
# RGS4 act = RGS4 potentiators or activators, primary screen, cell-based, HEK293 M3R inducible RGS4, calcium flux | carbachol calcium flux Fluo4; hits give low values | actives 0.92% (n = 310,000) | B-score at 10 µM;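 active = B-score of the integrated calcium signal more than 4 SD below the library mean, with starting fluorescence not abnormally high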;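 also: negative B-score means reduced calcium response which marks RGS4 activation or potentiation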
#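 Detection: kinetic calcium fluorescence imaging with Fluo4-AM dye, 2 µM / Material: HEK293 cells with stable M3R and inducible RGS4 / Schedule: recording 10 s baseline at 1 Hz, 100 s post-agonist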
# RGS4 inh = RGS4 inhibitors, primary screen, cell-based, HEK293 M3R inducible RGS4, calcium flux; B-score at 10 µM; AID 463165, 2010; actives 0.45% (n = 310,000); Fluo-4 calcium flux; hits give high values; triggered by carbachol at its EC20;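 active = B-score, a plate-corrected calcium signal, over three deviations above library mean, with baseline fluorescence within five deviations of library mean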;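 also: RGS4 expression induced by doxycycline in cells with stable M3 receptor; B-score is computed from the integrated fluorescence ratio over baseline after carbachol; higher B-score means a larger calcium signal and so more RGS4 inhibition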
# Target sequence (P49798 whole entry, looked up): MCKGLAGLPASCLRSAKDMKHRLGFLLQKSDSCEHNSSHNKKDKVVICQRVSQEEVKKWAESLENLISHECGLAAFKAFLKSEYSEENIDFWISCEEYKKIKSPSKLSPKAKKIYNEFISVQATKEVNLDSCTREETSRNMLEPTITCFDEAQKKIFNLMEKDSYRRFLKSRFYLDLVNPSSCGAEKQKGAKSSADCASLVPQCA
# Hits are given with their value; n = inactive; x = not tested or not shown. This is a sample that favours compounds with a hit; in the whole collection about 3.5% have one here.
SMILES,MrgX1 antagonist,MrgX1 agonist,MrgX1 allo act,RGS4 act,RGS4 inh
CN1CCN(C(=O)CCN2C(=O)c3ccccc3S2(=O)=O)CC1,-7.45,n,n,n,n
C=C1C(=O)C=C2CN(C(=O)c3ccccc3)[C@@](Cc3ccc(F)cc3)(C(=O)OC)[C@@H]12,n,46.5,n,n,15.4
C=CCc1cc(OC)ccc1OCCN1CC(C)OC(C)C1 (stereo not drawn),n,n,n,n,n
Cc1ccc(S(=O)(=O)N2CCOCC2)cc1NC(=O)Cn1nc(C)c([N+](=O)[O-])c1C,-5,n,n,n,n
O=C(NCc1ccco1)c1sc(=S)n2c1[nH]c(=O)c1ccccc12,n,57,n,n,n
COC(=O)CCCCCCCCCCN1CCCCC1,n,n,n,-9.2,n
O=C(c1ccncc1)N1N=C(C2CCCCC2)CC1(O)C(F)(F)F (stereo not drawn),n,n,n,-7.41,n
O=C(NN1C(=O)/C(=C/C=C/c2ccco2)SC1=S)c1ccccc1O,-4.62,n,n,n,n
COc1ccc(CN2CCNC(=O)C2CC(=O)N(C)C2CCOCC2)c(F)c1 (stereo not drawn),n,n,n,n,n
Cc1c2cnn(CC(=O)N3CCN(c4ncccn4)CC3)c(=O)c2c(C)n1Cc1ccc(F)cc1,n,n,n,n,n
Cc1cccc(C(=O)Nc2scc(CC(C)C)c2C(=O)O)c1,n,n,n,n,n
CCCOc1ccc(C(=O)NNC(=S)NC(=O)c2ccccc2[N+](=O)[O-])cc1,n,n,8.39,n,n
NC(=O)Cn1c(=O)n(CCC(=O)NCCSCc2ccccc2)c(=O)c2ccccc21,n,n,n,n,n
CCOC(=O)C1=C(COC(=O)/C=C/c2ccccc2F)NC(=O)NC1C (stereo not drawn),n,n,n,n,n
O=C1/C(=C/c2ccco2)Cc2ccccc21,n,n,n,n,n
CC(C)Cn1cc(Cl)c(=O)n(CC(C)C)c1=O,n,n,n,n,n
O=C(COc1cccnc1[N+](=O)[O-])NCc1ccccc1,n,n,n,n,n
CCc1ccc2c(c1)c(N=NC1=NC(=O)CS1)c(O)n2CC,n,n,n,n,4.98
CC(NC(=O)Cc1ccsc1)c1ccc(Cl)cc1Cl (stereo not drawn),n,n,n,n,n
O=c1[nH]c(/C=C/c2ccc(Br)cc2)nc2ccccc12,n,n,n,n,n
COc1ccc(C2CC(c3cccs3)=NN2C(=O)COC(=O)c2cncc(Br)c2)cc1OC (stereo not drawn),n,n,n,n,n
Cc1nc2ccccn2c1C(=O)N/N=C/c1ccc([N+](=O)[O-])o1,-6,n,n,n,n
CCOc1ccc(/C=C2\SC(=S)N(N3C(=O)C4CC4C3=O)C2=O)cc1 (stereo not drawn),n,n,n,n,n
O=C1NN(c2cccc(Br)c2)C(=O)/C1=C/c1cccs1,n,30,n,n,n
COc1ccc(C(=O)N2CCCC(CNC(=O)c3ccccc3Cl)C2)o1 (stereo not drawn),n,n,n,n,n
SMILES,MrgX1 antagonist,MrgX1 agonist,MrgX1 allo act,RGS4 act,RGS4 inh
Cc1cccc(NC2=C(NC(=O)c3ccccc3)C(=O)c3ccccc3C2=O)c1,n,n,10,n,n
O=C(COc1ccc(/C=C\[N+](=O)[O-])cc1)N1CCOCC1,n,34.9,n,n,n
CN(C(=O)c1ccc(OC2CCN(CCc3ccccc3)CC2)cc1)C1CCOCC1,n,n,n,n,n
CC(C)(C)n1nnnc1C(c1cccnc1)N(Cc1ccccc1)Cc1cccs1 (stereo not drawn),-5.98,n,n,n,n
Cc1ccc(C(=O)O)cc1-c1ccc(C=C2C(=O)c3ccccc3C2=O)o1,n,41,n,n,n
COc1ccc(OCC(=O)NNC(=S)NC(=O)C2CCCCC2)cc1,n,50,n,n,n
C/C(=N\NC(=O)c1c(-c2ccccc2Cl)noc1C)c1cccc(NC(=O)C(C)C)c1,n,n,n,n,n
NC(=O)C(=O)N/N=C/c1cccc(C(F)(F)F)c1,n,n,n,n,n
COc1ccc(OC(=O)COc2cccc(C)c2)cc1,n,n,n,n,n
CC[C@H](C)/C=C/C1=CC2=C(Cl)C(=O)[C@@]3(C)OC(=O)C(C(=O)[C@H](C)[C@@H](C)O)=C3C2=CO1,n,n,10.4,n,n
Cc1ccc(C(=O)OCC(=O)N(C)C2CCS(=O)(=O)C2)cc1S(=O)(=O)N1CCCCC1 (stereo not drawn),n,n,n,n,n
CCCN1C2=C(C(=O)CC(C)(C)C2)C(c2ccc(F)cc2)C2=C1c1ccccc1C2=O (stereo not drawn),-8.7,n,n,n,n
CCOc1cc(/C=C(/NC(C)=O)C(=O)O)cc(Cl)c1OCc1ccc(Br)cc1,n,n,n,n,n
COC(=O)c1[nH]c2ccccc2c1NC(=O)CNC1CCCCC1,n,n,n,-6.99,n
CCOC(=O)N1CCN(S(=O)(=O)c2ccc(C(=O)N(CCCN(C)C)c3nc4cc(OC)ccc4s3)cc2)CC1,n,n,n,-7.57,n
OCCn1c(C(F)(F)F)nc2ccccc21,n,n,n,n,n
CC1(C)CCCN(C(=O)N2c3ccccc3Sc3ccccc32)C1,n,n,n,-9.23,n
COc1cc(CCC(C)=O)ccc1OC(=O)c1c(F)cccc1Cl,n,n,n,n,n
CNc1cc(C)c(C#N)c2nc3ccccc3n12,n,n,n,n,n
CCC(=O)Oc1ccc2c(C)cc(=O)oc2c1C(=O)CC,n,n,6.9,n,n
CC1CCN(CC(C)OC(=O)c2ccc3c(c2)OCCO3)CC1 (stereo not drawn),n,n,n,-7.3,n
CC(=O)Nc1cccc(NC(=S)Nc2cccc(Cl)c2C)c1,n,n,n,n,n
C/C(=N\NC(=S)NCCc1ccccc1)c1ccc(Cl)cc1Cl,n,n,n,-9.1,n
CCc1ccc(/C=N\NC(=O)c2ccc(Br)o2)s1,-4.9,n,n,n,n
CCCCC1(C)OC(=O)C(=Cc2ccc(N(CC)CC)cc2)C(=O)O1 (stereo not drawn),n,44,n,n,n
CC1Cc2ccccc2N1Cc1cc(=O)n2ccsc2n1 (stereo not drawn),n,n,n,x,x
OC1CCC(NC(=S)Nc2ccc(SC(F)F)cc2)CC1 (stereo not drawn),n,n,n,n,n
Oc1cccc2ccc(Nc3ccccn3)nc12,-7.4,n,n,n,n
Cc1cc(C)nc(N2CCC(C(=O)N3CCN(c4cc(Cl)ccc4C)CC3)CC2)n1,n,n,n,-7.3,n
